Bioassay records from PubChem.
PGE2 EP2 inh: blocks the human prostaglandin E2 receptor EP2. P43116. C6 glioma cells expressing human EP2, cAMP TR-FRET; cells stimulated with saturating PGE2. inhibition, % at 25 µM. actives 0.52% (n = 260,000);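 active = percent inhibition above 40 after rounding to a whole number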;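 also: rat C6 glioma host cells with rolipram phosphodiesterase inhibitor present; the protocol text gives 20 µM as final concentration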
Target sequence (P43116 whole entry, looked up): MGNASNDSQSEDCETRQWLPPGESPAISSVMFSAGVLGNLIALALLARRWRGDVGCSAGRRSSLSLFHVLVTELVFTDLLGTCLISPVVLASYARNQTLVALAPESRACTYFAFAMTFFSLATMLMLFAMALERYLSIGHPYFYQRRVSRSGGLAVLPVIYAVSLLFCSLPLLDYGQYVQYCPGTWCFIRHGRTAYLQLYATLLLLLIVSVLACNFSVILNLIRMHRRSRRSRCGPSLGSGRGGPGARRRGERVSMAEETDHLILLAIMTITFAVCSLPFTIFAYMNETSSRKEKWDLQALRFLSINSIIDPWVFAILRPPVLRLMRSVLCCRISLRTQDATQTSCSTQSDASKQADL
ABCG2 block: inhibitors of human ABCG2 transporter, ABCB1 counter-screen | Q9UNQ0 | IgMXP3 cells, JC-1 efflux, flow cytometry | inhibition, % at 6.6 µM | actives 0.1% (n = 190,000);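 active = inhibition above 80%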;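 also: 0% = DMSO and 100% = nicardipine control wells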
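Incubation: cells with compound and JC-1, 10 min at 25 °C, rotating, no wash / Test system: IgMXP3 (ABCG2) plus far-red-tagged CCRF-Adr (ABCB1) cells / Compound dosing: one concentration, 6.6 µM final / Also added: JC-1 fluorescent substrate / Evaluation: efflux inhibition in percent versus controls / Detection: flow cytometry, 530 nm JC-1 signal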
EP2 mod: EP2 receptor (human) modulation; actives 0.83% (n = 260,000); EP2-expressing cells, cAMP HTRF FRET, PGE2 co-stimulation; AID 940; induction, % at 25 µM;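 active = compounds whose cAMP rise, as percent of the full-agonist control response, exceeds 60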;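 also: rat C6 glioma line stably carrying human EP2 under a CMV promoter; the protocol text gives 20 µM as final concentration; 100% = response of wells given 1 µM PGE2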
RBBP9 inh: human RBBP9 hydrolase inhibition. actives 0.2% (n = 220,000). O75884. inhibition, % at 7.94 µM. recombinant RBBP9, FP-Rh probe fluorescence polarization. AID 1515;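 active = inhibition above the campaign mean of all tested compounds plus 3 SD, cut at about 14% in these data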;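 also: plate controls were DMSO wells with RBBP9 for no effect and wells lacking RBBP9 protein for full effect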
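Controls: DMSO-treated enzyme wells and wells lacking RBBP9 | Material: RBBP9 protein | Technique: Fluorescence polarization | Replication: Single well per compound, no replicates | Buffer or medium: Tris-NaCl-Pluronic buffer, pH 8.0 | Timing: 30 min compound preincubation, 45 min probe labeling, 25 °C | Read-out basis: Percent inhibition from mP, scaled between DMSO and no-protein wells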
ABCB1 inh: blocks JC-1 efflux by human ABCB1 transporter. P08183. CCRF-Adr cells, flow cytometry. inhibition, % at 6.6 µM. actives 0.067% (n = 190,000). AID 1326; in the data active = inhibition above about 40%;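 also: 0% = vehicle and 100% = reference inhibitor; higher value means more JC-1 retained so stronger ABCB1 efflux block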
Numbers without * were called inactive; / = no result given; ! = a repeat was not active. Compounds with a hit are over-represented: about 1.5% of the library has one in this group of screens.

SMILES	PGE2 EP2 inh	ABCG2 block	EP2 mod	RBBP9 inh	ABCB1 inh
O=C1NC2(CCN(C(=O)c3cc(-c4cccs4)on3)CC2)Nc2ccccc21	7	/	-5	/	/
CCOc1ccc(C(=O)N2CCc3nc(C)[nH]c(=O)c3C2)o1	/	/	3	/	/
Cc1cc(=O)c2ccc(Cl)c(C)c2[nH]1	13	/	-16	/	/
C=CCn1c(SCC(=O)c2cc(C)n(CCOC)c2C)nc2sc(C)c(C)c2c1=O	42*	7	-39	-4	2
Cc1c2cc[n+](CCN3CCCCC3)cc2c(C)c2c1[nH]c1ccc(O)cc12	51*	/	14	/	/
Cc1cc(NC(=O)CCC(=O)N(CC(=O)NC2CCCC2)CC2CCCO2)no1 (configuration not stated)	14	/	-27	/	/
O=C(Nc1ccc2c(c1)OCCO2)Nc1ccc2c(c1)OCO2	3	-1	-16	10	0
Cc1ccc(C2=NOC(=O)/C2=C\C=C\c2ccccc2)cc1	98*	0	-38	-7	0
CCOC(=O)C(C)(C)Sc1nnc(COc2ccc(Br)cc2)n1C	4	/	-19	/	/
C=CCn1c2cc(C)sc2c2cnn(Cc3nccc(OC)c3OC)c(=O)c21	/	/	-13	/	/
COc1cccc(CNC(=O)Cn2nc(-c3ccco3)cc(N)c2=O)c1	6	/	4	/	/
CCCc1n[nH]c(=S)n1CCOC	15	/	30	/	/
Cc1nc2cc(Cl)c(NC(=O)C3CCCCC3)cc2c(=O)n1Cc1ccccc1	5	/	106*	/	/
Cc1oc2c(c1C(=O)c1ccccc1)C(=O)C(=O)c1ccccc1-2	57*	5	-44	0	1
COCCOC(=O)c1[nH]c2c(c1C)C(=O)C(C(=O)OC)C(C)C2 (configuration not stated)	6	4	28	0	0
CCOC(=O)c1cc(C)sc1NC(=S)Nc1ccccc1	9	0	65*	-1	0
O=C(NCc1ccco1)c1ccc(-c2ccccc2Cl)o1	60*!	1	-60	-4	0
O=C(Nc1nnc(-c2ccco2)s1)C1CCCCC1	24	1	-12	-2	0
O=C(NC1CCCCCCC1)NC1CCCCC1	10	0	1	-5	0
CC(C)(C)c1ccc(Cn2nnc3c(=O)[nH]c(C4CCN(C(=O)C5CCCCC5)CC4)nc32)cc1	8	/	72*	/	/
CCCC(=O)Nc1ccc(NC(=O)c2ccc3c(c2)OCO3)cc1	13	/	-2	/	/
Cc1ccc(C(C(=O)NC2CCCCC2)N(Cc2ccco2)C(=O)Cc2cccs2)cc1 (configuration not stated)	9	/	62*	/	/
O=C1NC2(CCN(C(=O)C3CC(=O)N(C4CCCCC4)C3)CC2)Nc2ccccc21 (configuration not stated)	4	/	-1	/	/
CNC(=O)c1nnsc1S(=O)c1ccc(Cl)cc1 (configuration not stated)	29	4	-84	-9	0
CCn1c(=O)c2c(nc(SCC(=O)c3ccc(C)cc3)n2C)n(C)c1=O	9	/	-26	/	/
SMILES	PGE2 EP2 inh	ABCG2 block	EP2 mod	RBBP9 inh	ABCB1 inh
c1ccc(CCNc2nc(-c3ccncc3)nc3ccccc23)cc1	46*	/	-29	-11	/
CCOc1ccc(NC(=S)Nc2ccc3nsnc3c2)cc1	44*	0	-119	-1	0
Nc1ccn([C@H]2O[C@H](CO)[C@@H]3[O][Sn]([c]4ccccc4)([c]4ccccc4)[O][C@@H]32)c(=O)n1	42*	/	22	/	/
COC(=O)c1c(C)nc2c(c(SC)nn2-c2ccccc2)c1N	12	12	63*	-1	1
COc1ccc(OC)c(CN2CCN(C(=O)c3cccc(OC)c3OC)CC2)c1	7	/	-39	/	/
CN(C)CCCN=c1c2ccccc2n(C)c2[nH]c(=O)n(C)c(=O)c12	46*	/	19	/	/
O=S(=O)(O)c1ccc2cc(N=Nc3cc(S(=O)(=O)O)c4cccnc4c3O)ccc2c1	52*	/	16	/	/
Cc1ccc2c(c1)C=CC(C#N)N2C(=O)c1ccccc1 (configuration not stated)	7	18	34	-12	4
Cc1ccc(N=Nc2c(O)ccc3cc(S(=O)(=O)O)ccc23)cc1	11	/	18	/	/
O=C(c1ccco1)N1CCC[C@H]1Cn1nc(-c2ccc(F)cc2)ccc1=O	/	/	-32	/	/
Cc1nc(NCCNC(=O)c2ccccc2)c2c3c(sc2n1)CCCC3	18	/	-220	/	/
Cc1ccc(C)c2nc(SCC(=O)N3CCCC3)c(C#N)cc12	14	/	25	/	/
S=c1[nH]nc(-c2cccs2)n1/N=C/c1cn(-c2ccccc2)nc1-c1cccs1	7	/	86*	-3	/
